From ChEMBL document CHEMBL3525903 (Drug Metab Dispos, 2013)

Legend:
[1] = target: T1, Solute carrier organic anion transporter family member 1B3 (Homo sapiens, UniProt Q9NPD5); experiment: Inhibition of OATP1B3 (unknown origin) expressed in HEK293 cells assessed as reduction of [3H]CCK8 substrate uptake at 100 uM by liquid scintillation counting; assay type: ADME, cell-based; conditions: hek293, 100 µM
T1 sequence (Q9NPD5 whole entry): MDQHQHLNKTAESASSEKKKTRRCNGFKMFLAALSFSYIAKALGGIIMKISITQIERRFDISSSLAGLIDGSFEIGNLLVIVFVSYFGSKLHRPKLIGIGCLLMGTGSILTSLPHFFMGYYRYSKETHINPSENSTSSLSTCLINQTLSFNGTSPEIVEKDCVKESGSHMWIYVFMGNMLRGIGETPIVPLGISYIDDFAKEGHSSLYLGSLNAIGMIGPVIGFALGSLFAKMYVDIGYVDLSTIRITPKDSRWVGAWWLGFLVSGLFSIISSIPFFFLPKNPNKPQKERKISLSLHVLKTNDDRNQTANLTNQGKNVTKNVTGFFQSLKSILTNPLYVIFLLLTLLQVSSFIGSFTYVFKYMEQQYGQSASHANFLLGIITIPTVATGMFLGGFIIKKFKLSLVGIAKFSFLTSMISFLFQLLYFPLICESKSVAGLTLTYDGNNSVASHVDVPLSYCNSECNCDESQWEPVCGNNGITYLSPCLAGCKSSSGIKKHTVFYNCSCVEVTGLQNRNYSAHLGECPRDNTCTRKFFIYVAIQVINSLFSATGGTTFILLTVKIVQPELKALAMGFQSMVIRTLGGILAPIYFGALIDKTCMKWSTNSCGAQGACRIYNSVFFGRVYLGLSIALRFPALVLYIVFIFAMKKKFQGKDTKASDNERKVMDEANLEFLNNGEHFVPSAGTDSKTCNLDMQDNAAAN
Summary of the method: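 HEK293 cells transiently transfected with OAT, OATP or OCT plasmid (FuGENE6; 24 h, then 24 h more with sodium butyrate), or stable OCTN1/OCTN2 lines; vector-transfected cells as control. Washed, preincubated 15–60 min at 37 °C in modified Krebs-Henseleit/25 mM HEPES buffer. Uptake of radiolabelled substrate, 100 µM inhibitor. Cells lysed in NaOH and counted by scintillation; counts normalised to medium radioactivity and Lowry protein; vector uptake subtracted.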

P-glycoprotein [2] = experiment: Permeability assessed as human P-glycoprotein-mediated transport across basolateral to apical side expressed in pig LLC-PK1 cells at 500 uM by liquid scintillation counting; assay type: ADME, cell-based
P-glycoprotein [3] = experiment: Permeability assessed as human P-glycoprotein-mediated transport of basolateral to apical side in pig LLC-PK1 cells by measuring nontransporter-related passive membrane permeability by Transwell experiment/liquid scintillation counting; assay type: ADME, cell-based; conditions: read-out: permeability
[4] = target: T2, Broad substrate specificity ATP-binding cassette transporter ABCG2 (Homo sapiens, UniProt Q9UNQ0); experiment: Inhibition of human BCRP expressed in MDCK2 cells assessed as reduction of [3H]E-sul substrate transport up to 100 uM by liquid scintillation counting; assay type: ADME, cell-based; conditions: mdck-ii
T2 sequence (Q9UNQ0 whole entry): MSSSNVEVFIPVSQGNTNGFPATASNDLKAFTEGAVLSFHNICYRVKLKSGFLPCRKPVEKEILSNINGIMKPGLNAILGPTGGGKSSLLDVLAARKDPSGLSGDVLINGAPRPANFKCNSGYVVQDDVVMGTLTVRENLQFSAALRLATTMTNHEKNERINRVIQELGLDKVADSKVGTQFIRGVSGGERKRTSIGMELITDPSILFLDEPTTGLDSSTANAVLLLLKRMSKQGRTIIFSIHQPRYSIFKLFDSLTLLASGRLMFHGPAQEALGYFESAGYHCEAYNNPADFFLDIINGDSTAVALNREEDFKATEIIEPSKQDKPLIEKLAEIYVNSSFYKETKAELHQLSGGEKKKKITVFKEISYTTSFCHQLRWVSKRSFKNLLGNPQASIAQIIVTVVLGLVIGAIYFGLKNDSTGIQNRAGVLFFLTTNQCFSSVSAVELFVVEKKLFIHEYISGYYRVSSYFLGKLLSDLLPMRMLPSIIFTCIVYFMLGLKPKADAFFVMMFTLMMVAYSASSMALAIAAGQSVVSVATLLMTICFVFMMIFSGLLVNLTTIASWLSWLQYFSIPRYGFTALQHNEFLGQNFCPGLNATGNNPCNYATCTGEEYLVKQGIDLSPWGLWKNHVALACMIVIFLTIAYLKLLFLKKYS
Summary of the method: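 Membrane vesicles made from MDCKII cells expressing BCRP or MRP2, and from parental cells (1 μg/μL protein). Run in Tris-sucrose buffer, pH 7.4, with 10 mM MgCl2, creatine phosphokinase and ATP, or AMP as control. Substrates: 0.035 μM [3H]E-sul for BCRP, 2 min; 0.033 μM [3H]E217βG for MRP2, 5 min; both at 37 °C. Stopped ice-cold, filtered, and counted by scintillation.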

P-glycoprotein [5] = experiment: Permeability assessed as human P-glycoprotein-mediated of transport of basolateral to apical side expressed in pig LLC-PK1 cells by Transwell experiment/liquid scintillation counting; assay type: ADME, cell-based
[6] = target: T3, Solute carrier organic anion transporter family member 1B1 (Homo sapiens, UniProt Q9Y6L6); experiment: Inhibition of OATP1B1 (unknown origin) expressed in HEK293 cells assessed as reduction of [3H]E217betaG substrate uptake by liquid scintillation counting; assay type: ADME, cell-based
T3 sequence (Q9Y6L6 whole entry): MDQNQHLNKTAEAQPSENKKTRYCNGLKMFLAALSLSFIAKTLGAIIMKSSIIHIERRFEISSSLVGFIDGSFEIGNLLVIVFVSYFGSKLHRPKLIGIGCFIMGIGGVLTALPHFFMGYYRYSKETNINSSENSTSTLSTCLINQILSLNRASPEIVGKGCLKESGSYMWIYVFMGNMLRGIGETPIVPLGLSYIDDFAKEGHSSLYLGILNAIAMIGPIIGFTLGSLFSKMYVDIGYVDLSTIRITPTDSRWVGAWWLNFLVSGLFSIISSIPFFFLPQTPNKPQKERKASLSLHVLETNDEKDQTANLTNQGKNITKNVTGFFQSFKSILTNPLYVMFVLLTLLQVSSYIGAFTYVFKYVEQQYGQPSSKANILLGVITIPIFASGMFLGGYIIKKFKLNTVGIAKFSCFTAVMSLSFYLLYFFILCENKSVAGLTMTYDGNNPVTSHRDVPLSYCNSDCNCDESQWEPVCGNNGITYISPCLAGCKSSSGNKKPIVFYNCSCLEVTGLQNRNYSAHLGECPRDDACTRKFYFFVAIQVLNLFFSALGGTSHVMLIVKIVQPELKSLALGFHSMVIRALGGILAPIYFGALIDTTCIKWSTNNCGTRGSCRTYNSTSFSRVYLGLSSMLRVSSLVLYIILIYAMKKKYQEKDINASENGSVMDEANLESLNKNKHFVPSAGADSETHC

P-glycoprotein [7] = experiment: Permeability assessed as human P-glycoprotein-mediated transport across apical to basolateral side expressed in pig LLC-PK1 cells by Transwell experiment/liquid scintillation counting; assay type: ADME, cell-based
[8] = Drug uptake in human intestine at 5 mg, po; assay type: ADME, tissue-based; conditions: in vivo
[9] = Permeability assessed as human P-glycoprotein-mediated transport across basolateral to apical side expressed in pig LLC-PK1 cells by measuring membrane permeability time by Transwell experiment/liquid scintillation counting; assay type: ADME, cell-based

With `CC#CCn1c(N2CCC[C@@H](N)C2)nc2c1c(=O)n(Cc1nc(C)c3ccccc3n1)c(=O)n2C` [LINAGLIPTIN] the “inhibition (INH)” value [1] was 3.39%, the Papp B→A at 500 µM (P-glycoprotein [2]) was 15.7 ×10⁻⁶ cm/s and the Papp B→A (P-glycoprotein [3]) was 14.7 ×10⁻⁶ cm/s. The “inhibition (INH)” value [4] was 24.7%, the Km (P-glycoprotein [5]) was 154 µM and the IC50 [6] was over 100 µM. The Km (P-glycoprotein [7]) was 220 µM, the Drug uptake [8] was 42.3 µM and the Time [9] was 2.71 h.
